By inhibition is commonly meant the change of the read-out against control, counted positive when it falls. As usually defined, the IC50 is the concentration that inhibits the measured activity by half.

For 26 compounds, inhibition, Activity and IC50 results are on record in ChEMBL document CHEMBL3414434, “Exploring the chemical space of ureidothiophene-2-carboxylic acids as inhibitors of the quorum sensing enzyme PqsD from Pseudomonas aeruginosa” (Eur J Med Chem, 2015).

Calls of active or inactive are those of the source. No cut-off for these calls is given here. Starred links: 1 amine or outer side, 2 acyl side, 3 side chain; linkers in the order of their positions; H or OH if unused. Non-standard residues stand in square brackets, D forms with d. Residues, ends and D or L forms follow the SMILES beside them. *: point of attachment. X1 = COc1ccc(-c2cc(N*)c(C(=O)O)s2)cc1; AEEA = NCCOCCOCC(=O)O; CO = O=C([*:1])[*:2]

One test concerns Pseudomonas aeruginosa PA14. Nature of the test: Inhibition of PqsD in Pseudomonas aeruginosa PA14 assessed as reduction of HHQ level at 250 uM after 16 hrs by UHPLC-MS/MS analysis relative to control.
Regarding `CC[C@H](C)[C@H](NC(=O)[C@H](CCCNC(=N)N)NC(=O)[C@H](CCCNC(=N)N)NC(=O)[C@H](Cc1ccccc1)NC(=O)[C@H](CC(C)C)NC(=O)[C@H](CCCNC(=N)N)NC(=O)[C@H](CCCNC(=N)N)NC(=O)COCCOCCNC(=O)[C@H](Cc1ccccc1)NC(=O)Nc1cc(-c2ccc(OC)cc2)sc1C(=O)O)C(=O)N[C@@H](CC(C)C)C(=O)N[C@@H](CCCNC(=N)N)C(=O)N[C@@H](Cc1c[nH]c2ccccc12)C(=O)N[C@@H](CC(C)C)C(=O)O` ({X1-CO}-F[AEEA]RRLFRRILRWL-OH), the inhibition result was “inactive”.

In the case of `COc1ccc(-c2cc(NC(=O)N[C@@H](Cc3ccccc3)C(=O)SCCNC(C)=O)c(C(=O)O)s2)cc1`, the inhibition result is “inactive”.

Turning to `COc1ccc(-c2cc(NC(=O)N[C@@H](Cc3c[nH]cn3)C(=O)O)c(C(=O)O)s2)cc1`, the inhibition turned out to be 16%.

The next test concerns the target T1, 2-heptyl-4(1H)-quinolone synthase PqsD (Pseudomonas aeruginosa) (UniProt A0A0C7ACN7).
T1 sequence (whole entry): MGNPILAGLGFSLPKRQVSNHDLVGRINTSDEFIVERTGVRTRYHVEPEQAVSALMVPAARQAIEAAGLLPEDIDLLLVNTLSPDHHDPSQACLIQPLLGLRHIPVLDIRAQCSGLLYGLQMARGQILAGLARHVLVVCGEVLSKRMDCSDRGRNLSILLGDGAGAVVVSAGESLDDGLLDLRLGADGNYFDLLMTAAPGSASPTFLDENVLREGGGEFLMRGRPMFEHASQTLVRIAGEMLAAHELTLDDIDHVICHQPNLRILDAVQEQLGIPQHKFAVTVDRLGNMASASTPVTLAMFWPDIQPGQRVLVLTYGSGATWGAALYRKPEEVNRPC
Nature of the test: Inhibition of recombinant His6-tagged Pseudomonas aeruginosa PqsD expressed in Escherichia coli BL21 (deltaDE3) using anthraniloyl-CoA/beta-ketodecanoic acid as substrate assessed as HHQ formation at 50 uM preincubated for 10 mins followed by substrate addition by HPLC/MS-MS analysis relative to control. In outline:
(§1)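 His6-PqsD was expressed in E. coli BL21(DE3) (IPTG, 16 °C, 16 h) and purified by single-step affinity. Assay buffer was 0.05 M MOPS pH 7.0 with 0.005% Triton X-100, plus 0.1 µM enzyme and inhibitor (0.5% DMSO final). After 10 min preincubation at 37 °C, anthraniloyl-CoA was added; β-ketodecanoic acid was the second substrate. HHQ was measured by HPLC-MS against DMSO controls set to 100%.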
Turning to `COc1ccc(-c2cc(NC(=O)N[C@@H](Cc3c[nH]cn3)C(=O)O)c(C(=O)O)s2)cc1`, the inhibition is 40%.

Regarding `O=C(Nc1ccsc1C(=O)O)N[C@@H](Cc1ccccc1)C(=O)O`, the inhibition entry is “inactive”.

The next test has as its system Pseudomonas aeruginosa. Nature of the test: Binding affinity to recombinant His6-tagged Pseudomonas aeruginosa PqsD/anthraniloyl-CoA complex at 25 to 100 uM by surface plasmon resonance analysis. A digest of the protocol: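 His6-PqsD on an SPR sensor chip. Running buffer was HEPES pH 7.4, 150 mM NaCl, 5% DMSO, 0.05% polysorbate 20. ACoA (100 µM) was injected for about 40 min to saturate the binding site, then flushed at higher flow for 30 min. Compounds were injected in sequence and equilibrium responses compared with untreated PqsD. Run in duplicate.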
A general note: In SPR one partner is held on a chip, and binding of the other changes the refractive index at the surface.
For the compound `O=C(Nc1cc(-c2ccc(-c3ccc(CO)cc3)cc2)sc1C(=O)O)N[C@@H](Cc1ccccc1)C(=O)O`, the result was Active.

A further test concerns the target T1, 2-heptyl-4(1H)-quinolone synthase PqsD (Pseudomonas aeruginosa). Nature of the test: (§2) Inhibition of recombinant His6-tagged Pseudomonas aeruginosa PqsD expressed in Escherichia coli BL21 (deltaDE3) using anthraniloyl-CoA/beta-ketodecanoic acid as substrate assessed as HHQ formation preincubated for 10 mins followed by substrate addition by HPLC/MS-MS analysis. A digest of the protocol: as §1
For `CC[C@H](C)[C@H](NC(=O)[C@H](CCCNC(=N)N)NC(=O)[C@H](CCCNC(=N)N)NC(=O)[C@H](Cc1ccccc1)NC(=O)[C@H](CC(C)C)NC(=O)[C@H](CCCNC(=N)N)NC(=O)[C@H](CCCNC(=N)N)NC(=O)COCCOCCNC(=O)[C@H](Cc1ccccc1)NC(=O)Nc1cc(-c2ccc(OC)cc2)sc1C(=O)O)C(=O)N[C@@H](CC(C)C)C(=O)N[C@@H](CCCNC(=N)N)C(=O)N[C@@H](Cc1c[nH]c2ccccc12)C(=O)N[C@@H](CC(C)C)C(=O)O` ({X1-CO}-F[AEEA]RRLFRRILRWL-OH), the inhibition result was “Active”.

The target in another test is T2, 2-heptyl-4(1H)-quinolone synthase PqsD (Pseudomonas aeruginosa, UniProt A0A0C7ACN7).
T2 sequence (A0A0C7ACN7 whole entry): T1 sequence (whole entry)
The test is described as §2. In outline: as §1
`COc1ccc(-c2cc(NC(=O)N[C@@H](Cc3ccc(O)cc3)C(=O)O)c(C(=O)O)s2)cc1`: the IC50 was found to be 29 µM.

`COc1ccc(-c2cc(NC(=O)N[C@H](C(=O)O)C(C)C)c(C(=O)O)s2)cc1`: the half-maximal inhibitory concentration (IC50) was found to be 31.9 µM.

As to `COc1ccc(-c2cc(NC(=O)N[C@@H](Cc3c[nH]c4ccccc34)C(=O)O)c(C(=O)O)s2)cc1`, the IC50 turned out to be 5 µM.

On to `O=C(Nc1cc(-c2ccccc2)sc1C(=O)O)N[C@@H](Cc1ccccc1)C(=O)O`, for which the IC50 was 3.8 µM.

As to `COc1ccc(-c2cc(NC(=O)N[C@@H](Cc3ccccc3)C(=O)SCCNC(C)=O)c(C(=O)O)s2)cc1`, the IC50 is 32 µM.

Consider `O=C(Nc1cc(-c2ccc(O)cc2)sc1C(=O)O)N[C@@H](Cc1ccccc1)C(=O)O`, for which the IC50 is 21.6 µM.

As for `COc1ccc(-c2cc(NC(=O)N[C@@H](Cc3ccccc3)C(=O)O)c(C(=O)O)s2)cc1`, the IC50 amounted to 0.5 µM.

For the compound `O=C(Nc1cc(-c2cccc(-c3ccccc3)c2)sc1C(=O)O)N[C@@H](Cc1ccccc1)C(=O)O`, the IC50 was determined as 6.2 µM.

Consider `O=[N+]([O-])c1ccccc1C(O)c1ccccc1` (stereo not given), for which the IC50 was determined as 1 µM.

In the case of `O=C(Nc1cc(-c2ccc(-c3ccc(C(O)c4ccccc4[N+](=O)[O-])cc3)cc2)sc1C(=O)O)N[C@@H](Cc1ccccc1)C(=O)O` (stereo not given in full), the 50% inhibitory concentration (IC50) was determined as 0.36 µM.

For `COc1ccc(-c2cc(NC(=O)N[C@@H](Cc3ccccc3)C(=O)O)cs2)cc1`, the IC50 is 11.5 µM.

As to `COc1ccc(-c2cc(NC(=O)N[C@@H](CCc3ccccc3)C(=O)O)c(C(=O)O)s2)cc1`, the IC50 came to 33.7 µM.

Regarding `O=C(Nc1cc(-c2cccc(-c3ccc(CO)cc3)c2)sc1C(=O)O)N[C@@H](Cc1ccccc1)C(=O)O`, the IC50 was found to be 19.4 µM.

In the case of `O=[N+]([O-])c1ccccc1CO`, the IC50 was found to be 2 µM.

On to `COc1ccc(-c2cc(NC(=O)N[C@@H](CO)C(=O)O)c(C(=O)O)s2)cc1`, for which the IC50 is 19 µM.

With `COc1ccc(-c2cc(NC(=O)N[C@@H](CCC(=O)O)C(=O)O)c(C(=O)O)s2)cc1`, the IC50 was found to be 30.3 µM.

On to `COc1ccc(-c2cc(NC(=O)N[C@@H](Cc3ccc(Cl)cc3)C(=O)O)c(C(=O)O)s2)cc1`, for which the half-inhibitory concentration (IC50) was determined as 13.8 µM.

For `COc1ccc(-c2cc(NC(=O)N[C@@H](Cc3ccccc3)C(=O)O)c(C(=O)O)s2)c(C)c1`, the IC50 is 7.5 µM.

Consider `COc1ccc(-c2cc(NC(=O)NCC(=O)O)c(C(=O)O)s2)cc1`, for which the IC50 stood at 7 µM.

`O=C(Nc1cc(-c2ccc(-c3ccc(CO)cc3)cc2)sc1C(=O)O)N[C@@H](Cc1ccccc1)C(=O)O`: the half-inhibitory concentration (IC50) was 0.14 µM.

As to `O=C(Nc1cc(-c2ccc(-c3ccccc3)cc2)sc1C(=O)O)N[C@@H](Cc1ccccc1)C(=O)O`, the IC50 was 2.7 µM.

Regarding `COc1ccc(-c2cc(NC(=O)NCP(=O)(O)O)c(C(=O)O)s2)cc1`, the IC50 is 7 µM.

In the case of `COc1ccc(-c2cc(NC(=O)N[C@@H](CC(N)=O)C(=O)O)c(C(=O)O)s2)cc1`, the IC50 was determined as 13.2 µM.
